What all share (format): functional, cell-based
The test system of experiment [1] is HT-29. The experiment is described as follows: Cytotoxicity against human HT-29 cells after 48 hrs by alamar blue assay. Particulars: HT-29, 48 h. Put shortly:
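HT-29, a human colon cancer cell line.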

The subject of experiment [2] is MCF7. The experiment is described as follows: Cytotoxicity against human MCF7 cells after 48 hrs by alamar blue assay. As to conditions: MCF7, 48 h. Put shortly: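 MCF-7, a human breast cancer cell line.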
A general note: The colour change of resazurin is a common sign of viable cells or microbes.

The subject of experiment [3] is CCRF-CEM. The experiment is described as follows: Cytotoxicity against human CEM cells after 48 hrs by alamar blue assay. Put shortly:
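CEM, a human leukemia cell line.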

Experiment [4] deals with NCI-H460. Put plainly: Cytotoxicity against human NCI-H460 cells after 48 hrs by alamar blue assay. As to conditions: NCI-H460, 48 h. Put shortly: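 H460, a human lung cancer cell line.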

What is called IC50 is the point on the concentration scale where inhibition reaches its midpoint. A lower IC50 goes with inhibition by little substance.

As to `COc1cccc2c1C(=O)c1c(O)c3c(c(O)c1C2=O)C[C@@](O)(C(=O)CO)C[C@@H]3O[C@H]1C[C@H](N)[C@H](O)[C@H](C)O1` [DOXORUBICIN], the values for the IC50 in experiment [1] and in experiment [2] were 6.04 µM and 2.5 µM, respectively.

As for `C[C@H]1O[C@@H](c2c(O)cc(O)c3c(=O)cc(-c4ccc(O)cc4)oc23)C[C@H](O)[C@H]1O`, the IC50 in experiment [1] stood at 10 µM; in experiment [3], 2.58 µM; in experiment [2], 75 µM; in experiment [4], 12 µM.

As to `COc1cc(O)c2c(=O)cc(-c3ccc(O)cc3)oc2c1[C@H]1CC(=O)[C@H](O)[C@@H](C)O1` [ACICULATINONE], the IC50 in experiment [1] worked out at 11.6 µM; in experiment [3] it was 13.3 µM; in experiment [2] it was 18.4 µM; in experiment [4], 18.1 µM.

As for `C[C@H]1O[C@@H](c2c(O)cc(O)c3c(=O)cc(-c4ccc(O)cc4)oc23)C[C@H](O)[C@@H]1O`, the IC50 in experiment [1] stood at 25.3 µM; in experiment [3] it was 4.42 µM; in experiment [2] it was 6.35 µM; in experiment [4] it was 18.2 µM.

For `COc1cc(O)c2c(=O)cc(-c3ccc(O[C@@H]4O[C@H](CO)[C@@H](O)[C@H](O)[C@H]4O)cc3)oc2c1[C@H]1C[C@H](O)[C@H](O)[C@@H](C)O1`, the IC50 in experiment [1], in experiment [3], in experiment [2] and in experiment [4] was greater than 100 µM in each case.

Consider `COc1cc(O)c2c(=O)cc(-c3ccc(O)cc3)oc2c1[C@H]1C[C@H](O)[C@H](O)[C@@H](C)O1` [ACICULATIN], for which the IC50 in experiment [1] worked out at 26 µM; in experiment [3], 2.65 µM; in experiment [2], 3.16 µM; in experiment [4], 46.9 µM.
